In brackets after ≈: the same amount, converted by molar mass.
Key:
Candida albicans [1] = experiment: Antifungal activity against Candida albicans ATCC 10231 by broth microdilution method; type: functional
In short: (§1)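 Broth microdilution MIC per NCCLS guidelines; strains from a Chinese medical fungus preservation centre and Shenyang Pharmaceutical University. Cultures kept at 35 °C with daily growth observation.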

Candida albicans [2] = experiment: Antifungal activity against fluconazole-resistant Candida albicans 100 by broth microdilution method; type: functional; in short: as §1
[3] = target: T1, Lanosterol 14-alpha demethylase (Candida albicans (strain SC5314 / ATCC MYA-2876) (Yeast), UniProt P10613); experiment: Inhibition of CYP51 in Candida albicans SC5314 assessed as lanosterol content at 8 ug/ml after 16 hrs by GC/MS analysis (reference value: 3.9%); design: scale not given: the % may be the effect or the level left; settings: candida albicans sc5314, 16 h
T1 sequence (P10613 whole entry): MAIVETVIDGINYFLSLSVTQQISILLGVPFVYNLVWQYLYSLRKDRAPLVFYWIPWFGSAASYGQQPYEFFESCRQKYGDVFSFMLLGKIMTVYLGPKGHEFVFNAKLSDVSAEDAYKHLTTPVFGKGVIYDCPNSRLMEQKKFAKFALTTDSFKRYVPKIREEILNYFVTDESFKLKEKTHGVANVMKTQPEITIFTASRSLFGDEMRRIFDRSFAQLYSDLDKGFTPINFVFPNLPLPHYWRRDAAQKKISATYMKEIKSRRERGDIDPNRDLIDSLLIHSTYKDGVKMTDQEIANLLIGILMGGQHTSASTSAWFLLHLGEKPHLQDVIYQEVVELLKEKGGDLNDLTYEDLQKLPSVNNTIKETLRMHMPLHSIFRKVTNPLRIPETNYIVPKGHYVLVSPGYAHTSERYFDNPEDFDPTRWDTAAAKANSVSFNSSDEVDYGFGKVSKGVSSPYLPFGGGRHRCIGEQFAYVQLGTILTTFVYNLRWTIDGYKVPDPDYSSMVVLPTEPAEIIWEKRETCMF

Nakaseomyces glabratus = experiment: Antifungal activity against Candida glabrata ATCC 0001 by broth microdilution method; type: functional
In short: (§2)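 MIC per NCCLS broth microdilution. Fungi incubated at 35 °C and growth checked daily. Fluconazole served as positive control.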

Candida tropicalis = experiment: Antifungal activity against Candida tropicalis ATCC 1369 by broth microdilution method; type: functional; in short: as §2
[4] = target: T1, Lanosterol 14-alpha demethylase; experiment: Inhibition of CYP51 in Candida albicans SC5314 assessed as obtusifoliol content at 8 ug/ml after 16 hrs by GC/MS analysis relative to control; design: scale not given: the % may be the effect or the level left; settings: candida albicans sc5314, 16 h
[5] = target: T1, Lanosterol 14-alpha demethylase; experiment: Inhibition of CYP51 in Candida albicans SC5314 assessed as unidentified sterol content at 8 ug/ml after 16 hrs by GC/MS analysis (reference value: 5.8%); design: scale not given: the % may be the effect or the level left; settings: candida albicans sc5314, 16 h
[6] = target: T1, Lanosterol 14-alpha demethylase; experiment: Inhibition of CYP51 in Candida albicans SC5314 assessed as ergosterol content at 8 ug/ml after 16 hrs by GC/MS analysis (reference value: 90.3%); design: scale not given: the % may be the effect or the level left; settings: candida albicans sc5314, 16 h
[7] = target: T1, Lanosterol 14-alpha demethylase; experiment: Inhibition of CYP51 in Candida albicans SC5314 assessed as eburicol content at 8 ug/ml after 16 hrs by GC/MS analysis relative to control; design: scale not given: the % may be the effect or the level left; settings: candida albicans sc5314, 16 h
Pichia kudriavzevii = experiment: Antifungal activity against Candida krusei ATCC 6258 by broth microdilution method; type: functional; in short: as §2
Candida albicans [8] = experiment: Antifungal activity against fluconazole-resistant Candida albicans 103 by broth microdilution method; type: functional; in short: as §1
Aspergillus fumigatus = experiment: Antifungal activity against Aspergillus fumigatus KM8001 by broth microdilution method; type: functional; in short: as §2

Structure (SMILES)	MIC (Candida albicans [1]) [µg/mL]	MIC (Candida albicans [2]) [µg/mL]	Activity [3] [%]	MIC (Nakaseomyces glabratus) [µg/mL]	MIC (Candida tropicalis) [µg/mL]	Activity [4] [%]	Activity [5] [%]	Activity [6] [%]	Activity [7] [%]	MIC (Pichia kudriavzevii) [µg/mL]	MIC (Candida albicans [8]) [µg/mL]	MIC (Aspergillus fumigatus) [µg/mL]
COc1cccc(NC(=S)N(CCN(C)C)[C@@H](C)c2ccncc2)c1	4 (≈ 11.2 µM)	8 (≈ 22.3 µM)	22.4	2 (≈ 5.58 µM)	4 (≈ 11.2 µM)	7.1	5.7	5.8	59	4 (≈ 11.2 µM)	4 (≈ 11.2 µM)	8 (≈ 22.3 µM)
O=C(NCCc1ccncc1)c1cnc2c(F)cccc2c1O	8 (≈ 25.7 µM)	8 (≈ 25.7 µM)	23.1	4 (≈ 12.8 µM)	16 (≈ 51.4 µM)	8.2	4.9	9.1	54.7	8 (≈ 25.7 µM)	16 (≈ 51.4 µM)	16 (≈ 51.4 µM)
Nc1c(/C=N/NC(=O)c2ccncc2)ccc2c1C(=O)c1ccccc1C2=O	8 (≈ 21.6 µM)	8 (≈ 21.6 µM)	20.3	8 (≈ 21.6 µM)	2 (≈ 5.4 µM)	7.4	4.3	4.6	63.4	4 (≈ 10.8 µM)	16 (≈ 43.2 µM)	16 (≈ 43.2 µM)
OC(Cn1cncn1)(Cn1cncn1)c1ccc(F)cc1F [FLUCONAZOLE]	4 (≈ 13.1 µM)	> 64	19.9	2 (≈ 6.53 µM)	2 (≈ 6.53 µM)	6.3	4.1	2.5	67.2	2 (≈ 6.53 µM)	> 64	32 (≈ 104 µM)

From ChEMBL document CHEMBL4257540, “Structure-based virtual screening and ADME/T-based prediction analysis for the discovery of novel antifungal CYP51 inhibitors” (Medchemcomm, 2018)
